The target of assay [1] is T1, Protein cereblon/Histone-lysine N-methyltransferase EZH2 (Homo sapiens) (UniProt Q15910+Q96SW2). As to the kind of experiment: PROTAC activity at CRBN E3 ligase/EZH2 in PRC2 complex in human WSUDLCL2 cells assessed as reduction in EZH2 level at 2.5 uM measured after 48 hrs by Western blot analysis. The assay is classed as cell-based. The method in brief: (§1)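 WSU-DLCL-2 cells exposed 48 h to PROTAC or control analogues at 2.5 μM, with thalidomide and EPZ6438 at 10 μM; PRC2 subunit levels then read by western blot.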
(In general: A western blot detects proteins with antibodies after separation by electrophoresis.)

Assay [2] deals with T1, Protein cereblon/Histone-lysine N-methyltransferase EZH2 (Homo sapiens). As to the kind of experiment: PROTAC activity at CRBN E3 ligase/EZH2 in PRC2 complex in human WSUDLCL2 cells assessed as reduction in SUZ12 level at 2.5 uM measured after 48 hrs by Western blot analysis. Type of assay: cell-based. The method in brief: as §1
Assay [3] has the same target. Kind of assay: PROTAC activity at CRBN E3 ligase/EZH2 in PRC2 complex in human WSUDLCL2 cells assessed as reduction in RbAp48 level at 2.5 uM measured after 48 hrs by Western blot analysis. Type of assay: cell-based. The method in brief:
as §1

For assay [4] the target is unchanged. As to the kind of experiment: PROTAC activity at CRBN E3 ligase/EZH2 in PRC2 complex in human WSUDLCL2 cells assessed as reduction in EED level at 2.5 uM measured after 48 hrs by Western blot analysis. The assay is classed as cell-based. The method in brief: as §1
For assay [5], the target named is Histone-lysine N-methyltransferase EZH2 (Homo sapiens, UniProt Q15910). The assay is classed as cell-based, Sf9.
The target of assay [6] is T1, Protein cereblon/Histone-lysine N-methyltransferase EZH2 (Homo sapiens). As to the kind of experiment: PROTAC activity at CRBN E3 ligase/EZH2 in PRC2 complex in human WSUDLCL2 cells assessed as reduction in H3K27me3 level at 1 uM incubated for 48 hrs by Western blot analysis. Type of assay: cell-based. The method in brief: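 WSU-DLCL-2 cells treated 48 h (1 μM for the single-concentration screen), lysed; SDS-PAGE, nitrocellulose transfer, 5% milk block, primary antibody 4 °C overnight, chemiluminescence. Bands quantified by densitometry, normalized to GAPDH, expressed relative to DMSO-treated cells; mean ± SD of three independent experiments, t-test.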

The subject of a further assay is NCI-H1299. As to the kind of experiment: Antiproliferative activity against EZH2-knockdown human NCI-H1299 cells assessed as inhibition of cell growth at 10 uM treated for 9 days by optical microscopic analysis. Type of assay: functional, cell-based. Particulars: time 9.0 day. The method in brief: (§2)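 Cells seeded at 5 × 10³ per well, grown 24 h, then exposed to compound at 10 μM for 9 days with medium refreshed. Cells were photographed and counted on days 1, 3, 5, 7 and 9. For lines 1-2, EZH2-targeting or control shRNA was induced in the cells. Mean SD of three independent experiments; t-test against control.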

The subject of another assay is A549. As to the kind of experiment: Antiproliferative activity against EZH2-knockdown human A549 cells assessed as inhibition of cell growth at 10 uM treated for 9 days by optical microscopic analysis. Type of assay: functional, cell-based. Particulars: time 9.0 day. The method in brief: as §2

Consider nine compounds from ChEMBL document CHEMBL5038571, “Design and Synthesis of EZH2-Based PROTACs to Degrade the PRC2 Complex for Targeting the Noncatalytic Activity of EZH2” (J Med Chem, 2021).

The IC50 is the point on the concentration scale where inhibition reaches its midpoint.

Activity calls are given as the source filed them. No cut-off for these calls is given here.

Sequence of Histone-lysine N-methyltransferase EZH2 (Q15910 whole entry): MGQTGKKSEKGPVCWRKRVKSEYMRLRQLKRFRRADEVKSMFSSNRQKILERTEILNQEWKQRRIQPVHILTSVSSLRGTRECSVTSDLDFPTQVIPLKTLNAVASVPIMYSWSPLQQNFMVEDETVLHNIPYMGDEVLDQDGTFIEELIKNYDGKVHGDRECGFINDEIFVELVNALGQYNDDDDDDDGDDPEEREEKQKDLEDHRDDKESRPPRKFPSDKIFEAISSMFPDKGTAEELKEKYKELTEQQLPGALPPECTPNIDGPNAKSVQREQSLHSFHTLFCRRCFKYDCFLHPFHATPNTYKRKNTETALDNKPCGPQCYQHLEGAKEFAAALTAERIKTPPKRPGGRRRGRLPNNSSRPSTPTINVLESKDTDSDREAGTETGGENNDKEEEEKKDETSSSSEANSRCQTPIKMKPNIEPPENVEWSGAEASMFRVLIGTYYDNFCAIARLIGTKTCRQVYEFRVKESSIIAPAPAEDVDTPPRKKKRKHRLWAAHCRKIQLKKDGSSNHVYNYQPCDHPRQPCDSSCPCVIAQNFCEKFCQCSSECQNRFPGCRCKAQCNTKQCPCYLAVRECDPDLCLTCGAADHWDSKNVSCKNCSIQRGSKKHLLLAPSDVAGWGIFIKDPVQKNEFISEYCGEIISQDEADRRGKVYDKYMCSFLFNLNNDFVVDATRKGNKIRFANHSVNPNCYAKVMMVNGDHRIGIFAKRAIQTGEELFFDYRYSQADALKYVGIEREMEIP
T1 sequence (Q15910 whole entry, looked up): as the sequence (Q15910 whole entry) above
T1 sequence (Q96SW2 whole entry, looked up): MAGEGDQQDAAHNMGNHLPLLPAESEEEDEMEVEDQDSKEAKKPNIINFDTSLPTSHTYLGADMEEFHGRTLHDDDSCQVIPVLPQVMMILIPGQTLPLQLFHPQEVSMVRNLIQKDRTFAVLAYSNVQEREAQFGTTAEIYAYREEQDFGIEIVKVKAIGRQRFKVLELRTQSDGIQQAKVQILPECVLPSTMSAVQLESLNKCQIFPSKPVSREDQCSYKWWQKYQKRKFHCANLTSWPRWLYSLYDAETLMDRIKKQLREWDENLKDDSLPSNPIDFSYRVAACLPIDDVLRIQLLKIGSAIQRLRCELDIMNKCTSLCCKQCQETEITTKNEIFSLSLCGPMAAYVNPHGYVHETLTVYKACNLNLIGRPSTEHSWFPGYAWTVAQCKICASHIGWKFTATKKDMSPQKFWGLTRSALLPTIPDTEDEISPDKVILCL

With `CCN(c1cc(-c2ccc(CN3CCN(CCCCCCCOc4cccc5c4C(=O)N(C4CCC(=O)NC4=O)C5=O)CC3)cc2)cc(C(=O)NCc2c(C)cc(C)n(C)c2=O)c1C)C1CCOCC1` (stereo not drawn), the outcome in assay [1], in assay [2], in assay [3] and in assay [4] was inactive. This compound also gave an IC50 in assay [5] of 23.3 nM.

For `CC[C@H](C)n1cc(C)c2c(C(=O)NCc3c(C)cc(C)[nH]c3=O)cc(-c3ccc(N4CCN(CCCCCCCCCCCOc5cccc6c5C(=O)N(C5CCC(=O)NC5=O)C6=O)CC4)nc3)cc21` (stereo partly drawn), the IC50 in assay [5] came out at 165 nM. Also, in assay [6], the outcome was Active.

In assay [5], `CCN(c1cc(-c2ccc(CN3CCN(CCCCCCOc4cccc5c4C(=O)N(C4CCC(=O)NC4=O)C5=O)CC3)cc2)cc(C(=O)NCc2c(C)cc(C)[nH]c2=O)c1C)C1CCOCC1` (stereo not drawn) registered an IC50 of 3.9 nM.

In turn, `CCN(c1cc(-c2ccc(CN3CCN(CCCCCCCCCCCOc4cccc5c4C(=O)N(C4CCC(=O)NC4=O)C5=O)CC3)cc2)cc(C(=O)NCc2c(C)cc(C)[nH]c2=O)c1C)C1CCOCC1` (stereo not drawn) had an IC50 in assay [5] of 30 nM. For the same compound, in assay [6], the outcome was Active.

The compound `CCN(c1cc(-c2ccc(CN3CCN(CCCCOc4cccc5c4C(=O)N(C4CCC(=O)NC4=O)C5=O)CC3)cc2)cc(C(=O)NCc2c(C)cc(C)[nH]c2=O)c1C)C1CCOCC1` (stereo not drawn) showed an IC50 in assay [5] of 3.7 nM. The outcome in assay [6] was Active.

In assay [5], `CC[C@H](C)n1cc(C)c2c(C(=O)NCc3c(C)cc(C)[nH]c3=O)cc(-c3ccc(N4CCN(CCCCCCCCCOc5cccc6c5C(=O)N(C5CCC(=O)NC5=O)C6=O)CC4)nc3)cc21` (stereo partly drawn) came in with an IC50 of 16 nM. Also, the result in assay [6] was Active.

Consider `CCN(c1cc(-c2ccc(CN3CCN(CCCCCCCOc4cccc5c4C(=O)N(C4CCC(=O)N(C)C4=O)C5=O)CC3)cc2)cc(C(=O)NCc2c(C)cc(C)[nH]c2=O)c1C)C1CCOCC1` (stereo not drawn), for which the result (in the assay on NCI-H1299; in the assay with A549; in assay [1]; in assay [2]; in assay [3]; in assay [4]) was inactive. Inhibition in assay [5] was half-maximal at 1.93 nM (IC50).

For `CC[C@H](C)n1cc(C)c2c(C(=O)NCc3c(C)cc(C)[nH]c3=O)cc(-c3ccc(N4CCN(CCCCCCOc5cccc6c5C(=O)N(C5CCC(=O)NC5=O)C6=O)CC4)nc3)cc21` (stereo partly drawn), in assay [5], it took 4 nM to reach half-maximal inhibition (IC50). That is a single-digit nanomolar value.

In the case of `CC[C@H](C)n1cc(C)c2c(C(=O)NCc3c(C)cc(C)[nH]c3=O)cc(-c3ccc(N4CCN(CCCCCCCOc5cccc6c5C(=O)N(C5CCC(=O)NC5=O)C6=O)CC4)nc3)cc21` (stereo partly drawn), half-maximal inhibition in assay [5] (IC50) required 6.3 nM.
